Source: ChEMBL document CHEMBL1909502, “Design and synthesis of 2-(1, 3-dioxoisoindolin-2-yl)-N-(4-oxo-2-substitutedthiazolidin-3-yl) acetamide derivatives as potential anticonvulsant agents” (Eur J Med Chem, 2011)
Active and inactive are the calls of the source. The calls are words filed in the database; no cut-off is given here.

How the values were obtained:
[1] = Octanol-phosphate buffer partition coefficient, log P of the compound at 5 mg after 24 hrs by UV spectroscopic analysis; format: physicochemical
In short: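 Octanol/phosphate buffer partition at room temperature. 5 mg of drug was added to 10 mL octanol plus 10 mL buffer and shaken mechanically for 24 h. The mixture was left to equilibrate for 6 h, and the phases were separated and membrane-filtered. Drug in the aqueous phase was quantified by UV spectroscopy.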

[2] = tested on: Mus musculus; test: Neurotoxicity in Swiss albino CF1 mouse assessed as decrease in locomotor activity at 30 mg/kg, ip after 4 hrs postdose; format: toxicity, organism-based; set-up: dose 30 mg/kg, route intraperitoneal; scale not given: the % may be the effect or the level left; conditions: in vivo
In short: (§1)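 Compounds in 30% PEG 200 were given i.p. at 30 mg/kg to male Swiss albino CF-1 mice. Locomotor activity was scored digitally in an actophotometer for 10 min, 24 h before dosing and again 0.5 h and 4 h after. The value is the % decrease against the pre-treatment score, as mean ± SEM, with Student's t test at p < 0.05.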

[3] = tested on: Mus musculus; test: Neurotoxicity in Swiss albino CF1 mouse assessed as decrease in locomotor activity at 30 mg/kg, ip after 0.5 hrs postdose; format: toxicity, organism-based; set-up: dose 30 mg/kg, route intraperitoneal; scale not given: the % may be the effect or the level left; conditions: in vivo; in short: as §1
[4] = tested on: Mus musculus; test: Anticonvulsant activity in ip dosed Swiss albino CF1 mouse assessed as protection against maximal electroshock-induced seizures after 0.5 hrs; format: functional; conditions: read-out: MED
In short: (§2)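 Male Swiss albino CF-1 mice, 20–30 g. Compounds were suspended in 0.5% methyl cellulose and given i.p. at 0.01 mL/g, at 30, 100 and 300 mg/kg. MES and sc PTZ seizure tests followed reported procedures at 0.5 h and 4 h post-dose. The value is the minimal dose protecting 50% or more of the animals.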

[5] = tested on: Mus musculus; test: Neurotoxicity in Swiss albino CF1 mouse assessed as minimal motor deficit at 30 to 300 mg/kg, ip after 4 hrs by rotarod test; format: toxicity, organism-based; set-up: dose 30-300 mg/kg, route intraperitoneal; conditions: in vivo
In short: (§3)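 Mice (male Swiss albino CF-1, groups of 5) were trained on an accelerating rotarod at 10 rpm with a 3.2 cm rod and had to stay on for two consecutive 90 s trials. Trained animals then received 30, 100 or 300 mg/kg i.p. Deficit was inability to stay on the rod for at least 1 min in each of three trials, checked at 0.5 h and 4 h. The value is the minimal dose giving deficit in 50% or more of the animals.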

[6] = tested on: Mus musculus; test: Anticonvulsant activity in ip dosed Swiss albino CF1 mouse assessed as protection against maximal electroshock-induced seizures after 4 hrs; format: functional; conditions: read-out: MED; in short: as §2
[7] = tested on: Mus musculus; test: Anticonvulsant activity in ip dosed Swiss albino CF1 mouse assessed as protection against subcutaneous pentylenetetrazole-induced seizures after 0.5 hrs; format: functional; conditions: Swiss albino CF1, 0.5 h, read-out: MED; in short: as §2
[8] = tested on: Mus musculus; test: Anticonvulsant activity in ip dosed Swiss albino CF1 mouse assessed as protection against subcutaneous pentylenetetrazole-induced seizures after 4 hrs; format: functional; conditions: Swiss albino CF1, 4 h, read-out: MED; in short: as §2
[9] = tested on: Mus musculus; test: Neurotoxicity in Swiss albino CF1 mouse assessed as minimal motor deficit at 30 to 300 mg/kg, ip after 0.5 hrs by rotarod test; format: toxicity, organism-based; set-up: dose 30-300 mg/kg, route intraperitoneal; conditions: in vivo; in short: as §3
[10] = tested on: Mus musculus; test: Anticonvulsant activity in Swiss albino CF1 mouse assessed as protection against subcutaneous pentylenetetrazole-induced seizures at 30 to 300 mg/kg, ip after 4 hrs postdose; format: functional, organism-based; in short: as §2
[11] = tested on: Mus musculus; test: Neurotoxicity in ip dosed Swiss albino CF1 mouse assessed as minimum dose required to produce minimal motor deficit after 4 hrs by rotarod test; format: toxicity, organism-based; conditions: in vivo; in short: as §3
[12] = tested on: Mus musculus; test: Neurotoxicity in ip dosed Swiss albino CF1 mouse assessed as minimum dose required to produce minimal motor deficit after 0.5 hrs by rotarod test; format: toxicity, organism-based; conditions: in vivo; in short: as §3
[13] = tested on: Mus musculus; test: Anticonvulsant activity in Swiss albino CF1 mouse assessed as protection against maximal electroshock-induced seizures at 30 to 300 mg/kg, ip after 0.5 hrs postdose; format: functional, organism-based; in short: as §2
[14] = tested on: Mus musculus; test: Anticonvulsant activity in Swiss albino CF1 mouse assessed as protection against subcutaneous pentylenetetrazole-induced seizures at 30 to 300 mg/kg, ip after 0.5 hrs postdose; format: functional, organism-based; in short: as §2
[15] = tested on: Mus musculus; test: Anticonvulsant activity in Swiss albino CF1 mouse assessed as protection against maximal electroshock-induced seizures at 30 to 300 mg/kg, ip after 4 hrs postdose; format: functional, organism-based; in short: as §2

logP at 24 h [1] | SMILES | Activity [2] | Activity [3] | minimal effective dose [4] | Activity [5] | minimal effective dose [6] | minimal effective dose [7] | minimal effective dose [8] | Activity [9] | Activity [10] | MTC [11] | MTC [12] | Activity [13] | Activity [14] | Activity [15]
3.79 | O=C(CN1C(=O)c2ccccc2C1=O)NN1C(=O)CSC1c1c(F)cccc1Cl (stereo unspecified) | 30.18% | 12.01% | 100 mg/kg | Non-toxic | 100 mg/kg | 300 mg/kg | 300 mg/kg | Non-toxic | – | – | – | – | – | –
1.59 | O=C(CN1C(=O)c2ccccc2C1=O)NN1C(=O)CSC1c1c[nH]c2ccccc12 (stereo unspecified) | 25.84% | 9.95% | 300 mg/kg | Non-toxic | 300 mg/kg | 300 mg/kg | – | Non-toxic | inactive | – | – | – | – | –
2.78 | COc1ccc(C2SCC(=O)N2NC(=O)CN2C(=O)c3ccccc3C2=O)cc1OC (stereo unspecified) | 27.95% | 20.25% | 300 mg/kg | Non-toxic | 300 mg/kg | 100 mg/kg | 300 mg/kg | Non-toxic | – | – | – | – | – | –
2.23 | O=C(CN1C(=O)c2ccccc2C1=O)NN1C(=O)CSC1c1ccccc1 (stereo unspecified) | 64.26% | 50% | 100 mg/kg | – | 100 mg/kg | 100 mg/kg | 300 mg/kg | – | – | 30 mg/kg | 30 mg/kg | – | – | –
2.15 | O=C(CN1C(=O)c2ccccc2C1=O)NN1C(=O)CSC1c1cccs1 (stereo unspecified) | 71.73% | 63.04% | – | – | 100 mg/kg | – | – | Non-toxic | inactive | 100 mg/kg | – | inactive | inactive | –
1.13 | O=C(CN1C(=O)c2ccccc2C1=O)NN1C(=O)CSC1c1ccco1 (stereo unspecified) | 11.64% | 5.14% | 100 mg/kg | Non-toxic | – | – | – | Non-toxic | inactive | – | – | – | inactive | inactive
1.25 | O=C(CN1C(=O)c2ccccc2C1=O)NN1C(=O)CSC1c1cccnc1 (stereo unspecified) | 24.01% | 18.03% | 100 mg/kg | Non-toxic | 300 mg/kg | – | – | Non-toxic | inactive | – | – | – | inactive | –
2.4 | O=C(CN1C(=O)c2ccccc2C1=O)NN1C(=O)CSC1c1ccc(O)cc1 (stereo unspecified) | 43.34% | 68.37% | 30 mg/kg | – | 100 mg/kg | – | – | – | inactive | 300 mg/kg | 300 mg/kg | – | inactive | –
1.46 | O=C(CN1C(=O)c2ccccc2C1=O)NN1C(=O)CSC1c1ccccc1O (stereo unspecified) | 36.91% | 32.63% | 100 mg/kg | – | 100 mg/kg | – | – | – | inactive | 100 mg/kg | 100 mg/kg | – | inactive | –
